Measured values from ChEMBL document CHEMBL4428087, “Synthesis and antitumor activity evaluation of quinazoline derivatives bearing piperazine-1-carbodithioate moiety at C4-position” (Bioorg Med Chem Lett, 2016).

Key:
[1] = tested on: HCT-116; experiment: Antiproliferative activity against human HCT116 cells after 72 hrs by MTS assay; type: functional, cell-based; details: HCT-116, 72 h
Summary of the method: (§1)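 Cells were exposed to compound for 72 h. A first screen at 50 μM called a compound active at ≥50% inhibition versus vehicle-treated cells. Active compounds were then tested at various concentrations, and IC50 (concentration giving 50% proliferation inhibition) was derived. Values are mean ± SD from triplicate determinations in three independent experiments.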

[2] = tested on: MCF7; experiment: Antiproliferative activity against human MCF7 cells after 72 hrs by MTS assay; type: functional, cell-based; details: MCF7, 72 h; summary of the method: as §1
[3] = tested on: A549; experiment: Antiproliferative activity against human A549 cells after 72 hrs by MTS assay; type: functional, cell-based; details: A549, 72 h; summary of the method: as §1
[4] = tested on: HCT-116; experiment: Cell cycle arrest in human HCT116 cells assessed as accumulation at G0/G1 phase at IC50 after 24 hrs by propidium iodide staining based flow cytometry (reference value: 34.93 %); type: functional
[5] = tested on: HCT-116; experiment: Cell cycle arrest in human HCT116 cells assessed as accumulation at S phase at IC50 after 24 hrs by propidium iodide staining based flow cytometry (reference value: 46.36 %); type: functional
[6] = tested on: HCT-116; experiment: Cell cycle arrest in human HCT116 cells assessed as accumulation at G2/M phase at IC50 after 24 hrs by propidium iodide staining based flow cytometry (reference value: 16.91 %); type: functional
[7] = tested on: HCT-116; experiment: Cell cycle arrest in human HCT116 cells assessed as accumulation at G0/G1 phase after 24 hrs by propidium iodide staining based flow cytometry; type: functional
Summary of the method: (§2)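 HCT-116 cells were treated for 24 h at multiples of IC50 (1×, 1.25× or 1.5×) or at 0.1 µM, with a DMSO control. Cells were harvested, fixed in 70% ice-cold ethanol and stained with propidium iodide. DNA content was read by flow cytometry, and the percentages of cells in G0/G1, S and G2/M were calculated. Three independent experiments were run.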

[8] = tested on: HCT-116; experiment: Cell cycle arrest in human HCT116 cells assessed as accumulation at G0/G1 phase at 0.1 uM after 24 hrs by propidium iodide staining based flow cytometry (reference value: 34.93 %); type: functional; summary of the method: as §2
[9] = tested on: HCT-116; experiment: Cell cycle arrest in human HCT116 cells assessed as accumulation at S phase at 0.1 uM after 24 hrs by propidium iodide staining based flow cytometry (reference value: 46.36 %); type: functional; summary of the method: as §2
[10] = tested on: HCT-116; experiment: Cell cycle arrest in human HCT116 cells assessed as accumulation at G2/M phase at 0.1 uM after 24 hrs by propidium iodide staining based flow cytometry (reference value: 16.91 %); type: functional; summary of the method: as §2
[11] = tested on: HCT-116; experiment: Cell cycle arrest in human HCT116 cells assessed as accumulation at G2/M phase at 1.5 times IC50 after 24 hrs by propidium iodide staining based flow cytometry (reference value: 16.91 %); type: functional; summary of the method: as §2
[12] = tested on: HCT-116; experiment: Cell cycle arrest in human HCT116 cells assessed as accumulation at G0/G1 phase at 1.25 times IC50 after 24 hrs by propidium iodide staining based flow cytometry (reference value: 34.93 %); type: functional; summary of the method: as §2
[13] = tested on: HCT-116; experiment: Cell cycle arrest in human HCT116 cells assessed as accumulation at G2/M phase at 1.25 times IC50 after 24 hrs by propidium iodide staining based flow cytometry (reference value: 16.91 %); type: functional; summary of the method: as §2
[14] = tested on: HCT-116; experiment: Cell cycle arrest in human HCT116 cells assessed as accumulation at G0/G1 phase at 1.5 times IC50 after 24 hrs by propidium iodide staining based flow cytometry (reference value: 34.93 %); type: functional; summary of the method: as §2
[15] = tested on: HCT-116; experiment: Cell cycle arrest in human HCT116 cells assessed as accumulation at sub-G1 phase after 24 hrs by propidium iodide staining based flow cytometry; type: functional; summary of the method: as §2
[16] = tested on: HCT-116; experiment: Cell cycle arrest in human HCT116 cells assessed as accumulation at S phase at 1.5 times IC50 after 24 hrs by propidium iodide staining based flow cytometry (reference value: 46.36 %); type: functional; summary of the method: as §2
[17] = tested on: HCT-116; experiment: Cell cycle arrest in human HCT116 cells assessed as accumulation at S phase at 1.25 times IC50 after 24 hrs by propidium iodide staining based flow cytometry (reference value: 46.36 %); type: functional; summary of the method: as §2

Structure (SMILES) | IC50 [1] [µM] | IC50 [2] [µM] | IC50 [3] [µM] | other results
COc1ccc(CSC(=S)N2CCN(c3ncnc4cc(OCCCN5CCCCC5)c(OC)cc34)CC2)cc1 | 4.92 | 4.16 | 4.25 | 
COc1cc2c(N3CCN(C(=S)SCc4ccc(F)cc4F)CC3)ncnc2cc1OCCCN1CCCCC1 | 4.64 | 4.67 | 5.44 | 
O=c1[nH]cc(F)c(=O)[nH]1 [FLUOROURACIL] |  |  |  | Activity [4]: 28.47%; Activity [5]: 62.28%; Activity [6]: 8.29%
COc1cc2c(N3CCN(C(=S)SCc4ccc(F)cc4)CC3)ncnc2cc1OCCCN1CCCCC1 | 4.5 | 4.2 | 4.25 | 
COc1cc2c(N3CCN(C(=S)SCC4CCCO4)CC3)ncnc2cc1OCCCN1CCCCC1 (centres undefined) | 19.2 | 22.7 | 22.8 | 
COc1cc2c(N3CCN(C(=S)SCc4ccc(Cl)cc4)CC3)ncnc2cc1OCCCN1CCCCC1 | 8.04 | 3.94 | 4.71 | 
COc1cc2c(N3CCN(C(=O)Nc4ccc(OC(C)C)cc4)CC3)ncnc2cc1OCCCN1CCCCC1 [TANDUTINIB] | 18.1 | 14.7 | 14.8 | 
COc1cc2c(N3CCN(C(=S)SCc4ccccn4)CC3)ncnc2cc1OCCCN1CCCCC1 | 20.6 | 20.7 | 28.8 | 
COc1cc2c(N3CCN(C(=S)SCC4CCOCC4)CC3)ncnc2cc1OCCCN1CCCCC1 | 15.1 | 18.4 | 19.1 | 
CCN(CC)CCNC(=O)c1c(C)[nH]c(/C=C2\C(=O)Nc3ccc(F)cc32)c1C [SUNITINIB] |  |  |  | Activity [7]: Dose-dependent effect; Activity [8]: 50.07%; Activity [9]: 33.36%; Activity [10]: 14.16%
COc1cc2c(N3CCN(C(=S)SCc4ccc(F)c(F)c4)CC3)ncnc2cc1OCCCN1CCCCC1 | 5.96 | 3.07 | 4.9 | 
COc1cc2c(N3CCN(C(=S)SCC4OCCO4)CC3)ncnc2cc1OCCCN1CCCCC1 | 23.9 | 29.6 | 24.6 | 
CCCSC(=S)N1CCN(c2ncnc3cc(OCCCN4CCCCC4)c(OC)cc23)CC1 | 8.67 | 10.5 | 8.07 | 
CCSC(=S)N1CCN(c2ncnc3cc(OCCCN4CCCCC4)c(OC)cc23)CC1 | 10.3 | 16.6 | 18.4 | 
COc1cc2c(N3CCN(C(=S)SC)CC3)ncnc2cc1OCCCN1CCCCC1 | 24.4 | 27.5 | 33.4 | 
COc1cc2c(N3CCN(C(=S)SCc4ccc([N+](=O)[O-])cc4)CC3)ncnc2cc1OCCCN1CCCCC1 | 5.65 | 6.89 | 5.36 | 
COc1cc2c(N3CCN(C(=S)SCc4cccnc4)CC3)ncnc2cc1OCCCN1CCCCC1 | 22.2 | 22.2 | 19.5 | 
COc1cc2c(N3CCN(C(=S)SCc4c(F)c(F)c(F)c(F)c4F)CC3)ncnc2cc1OCCCN1CCCCC1 | 4.45 | 4.14 | 4.58 | 
COc1cc2c(N3CCN(C(=S)SCc4ccc(Br)cc4)CC3)ncnc2cc1OCCCN1CCCCC1 | 4.52 | 3.93 | 4.31 | 
COc1cccc(CSC(=S)N2CCN(c3ncnc4cc(OCCCN5CCCCC5)c(OC)cc34)CC2)c1 | 8.01 | 3.86 | 4.58 | 
COc1cc2c(N3CCN(C(=S)SCc4ccsc4)CC3)ncnc2cc1OCCCN1CCCCC1 | 5.64 | 5.17 | 4.84 | 
COc1cc2c(N3CCN(C(=S)SCc4ccncc4)CC3)ncnc2cc1OCCCN1CCCCC1 | > 50 | > 50 | > 50 | 
COc1cc2c(N3CCN(C(=S)SCc4ccco4)CC3)ncnc2cc1OCCCN1CCCCC1 | 7.3 | 7.29 | 6.58 | 
COc1cc2c(N3CCN(C(=S)SCc4ccccc4)CC3)ncnc2cc1OCCCN1CCCCC1 | 28.8 | 28 | 15.7 | 
COc1cc2c(N3CCN(C(=S)SCc4ccc(C#N)cc4)CC3)ncnc2cc1OCCCN1CCCCC1 | 8.67 | 10.1 | 9.52 | 
COc1cc2c(N3CCN(C(=S)SCC4CCCCC4)CC3)ncnc2cc1OCCCN1CCCCC1 | 4.55 | 3.99 | 4.06 | Activity [4]: 44.47%; Activity [11]: 14.4%; Activity [7]: Dose-dependent effect; Activity [5]: 26.82%; Activity [6]: 28.74%; Activity [12]: 50.65%; Activity [13]: 24.97%; Activity [14]: 55.8%; Activity [15]: Dose-dependent effect; Activity [16]: 27.37%; Activity [17]: 23.67%
COc1cc2c(N3CCN(C(=S)SC(C)C)CC3)ncnc2cc1OCCCN1CCCCC1 | 10.4 | 8.37 | 11.3 | 
COc1cc2c(N3CCN(C(=S)SCc4ccc(C(=O)O)cc4)CC3)ncnc2cc1OCCCN1CCCCC1 | > 50 | > 50 | > 50 | 
COc1cc2c(N3CCN(C(=S)SCc4ccc(C)cc4)CC3)ncnc2cc1OCCCN1CCCCC1 | 5.46 | 3.73 | 4.51 | 
